Assay outcomes as filed in PubChem.
This is a sample that favours compounds with a hit; in the whole collection about 3.7% have one here.
KCNQ1 inh – blocks the human KCNQ1 potassium channel. P51787. B-score at 10 µM. 310,000 compounds, 1.3% hits. AID 2642. CHO-K1 KCNQ1, FluxOR thallium flux fluorescence; stronger effect = higher value;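 active = compounds whose thallium flux B-score, printed positive for inhibition, exceeds three library SD while starting fluorescence stays within three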;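 note: channel opened by potassium depolarization with thallium stimulus after 20 min compound exposure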
KCNK9 block – human KCNK9 channel inhibition; 310,000 compounds, 1.2% hits; Q9NPC2; B-score at 10 µM; HEK293 KCNK9, FluxOR thallium flux fluorescence; stronger effect = lower value;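 active = ratio B-score over 3 SD below the library mean, with starting fluorescence within 5 SD of its mean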;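 note: negative B-score means less thallium flux so channel inhibition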
Target sequence (Q9NPC2 whole entry, looked up): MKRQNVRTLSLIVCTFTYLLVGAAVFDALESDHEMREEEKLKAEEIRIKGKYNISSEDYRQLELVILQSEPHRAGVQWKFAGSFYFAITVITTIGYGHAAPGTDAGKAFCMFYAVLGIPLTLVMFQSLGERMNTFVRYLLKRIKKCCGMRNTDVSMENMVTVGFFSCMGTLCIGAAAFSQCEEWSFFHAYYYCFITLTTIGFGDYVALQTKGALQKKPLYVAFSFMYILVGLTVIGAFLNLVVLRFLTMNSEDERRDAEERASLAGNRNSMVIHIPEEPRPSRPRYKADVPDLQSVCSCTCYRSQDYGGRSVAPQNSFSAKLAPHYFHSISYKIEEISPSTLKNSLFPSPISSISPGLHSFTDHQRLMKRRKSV
Kir21 block – inhibitors of mouse Kir2.1 inward-rectifier potassium channel | HEK293-Kir2.1, FluxOR thallium flux fluorescence; stronger effect = lower value | P35561 | 310,000 compounds, 0.85% hits | AID 1672 | B-score at 10 µM;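 active = fluorescence ratio B-score at or below minus 3 SD of library scores, with starting-brightness B-score within 2 SD, cut at about -4.2 in these data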;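 note: channel flux triggered by added potassium and thallium sulfate stimulus; B-score of peak minus minimum fluorescence over baseline after thallium stimulus; more negative B-score means stronger Kir2.1 block with less thallium influx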
KCNQ1 act – human KCNQ1 channel potentiation or activation | 310,000 compounds, 0.35% hits | CHO-K1 KCNQ1, thallium flux FluxOR fluorescence; stronger effect = higher value | B-score at 10 µM | P51787;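 active = fluorescence ratio B-score, a plate-corrected score, at least three library SD, with initial intensity B-score within 5 SD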
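System: CHO-K1 cells stably expressing KCNQ1 / Medium: assay buffer for compound exposure, DMSO matched across wells / Reagent: thallium- and potassium-containing depolarizing buffer / Compound: one concentration, matched DMSO / Incubation: 20 min compound pretreatment at room temperature / Measured by: kinetic FluxOR fluorescence, 10 s baseline plus 110 s post-stimulus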
hERG rescue – shields human hERG channel from block by proarrhythmic agents. Q12809. CHO-hERG, FluxOR thallium flux, dofetilide IC70 present. activation (rescue from dofetilide block), less the hit threshold, % at 10 µM. 310,000 compounds, 0.51% hits;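 active = activation above the mean of controls blocked by dofetilide plus 5 SD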;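 note: thallium influx through hERG after potassium depolarization seen as dye fluorescence rise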
KCNK3 block – human KCNK3 channel inhibition, primary screen | O14649 | CHO-KCNK3 thallium flux, FluxOR fluorescence; stronger effect = lower value | B-score at 10 µM | 340,000 compounds, 0.84% hits;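 active = B-score under library mean minus 4 SD, starting fluorescence ratio at most library mean plus 5 SD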;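 note: more negative B-score means stronger inhibition of thallium flux through KCNK3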
KCNQ1 inh valid – confirmation of human KCNQ1 potassium channel inhibitors; shares compounds with KCNQ1 inh; KCNQ1 cell line, FluxOR thallium flux fluorescence; inhibition, % at 10 µM; 1,600 compounds, 93% hits; AID 588353;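 active = primary screen active, with duplicate mean exceeding buffer control mean plus 3 SD of buffer wells, cut at about 28% in these data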;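 note: 0% = buffer control ratio and 100% = XE991 inhibitor control ratio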
CHO Tl flux – counter-screen for KCNQ1 inhibitors: effect in parental CHO cells; 1,600 compounds, 21% hits; shares compounds with KCNQ1 inh; parental CHO-K1, FluxOR thallium flux fluorescence ratio; stronger effect = lower value; zero means no signal rise above baseline; fluorescence ratio (Tl flux) at 10 µM;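 active = mean of duplicate thallium-flux fluorescence ratios in parental host cells more than 5 SD below the buffer control mean, cut at about 0.38 in these data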;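 note: ratio is peak minus minimum fluorescence divided by baseline fluorescence; actives read low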
KCNQ1 ephys val – blocks human KCNQ1 current in automated patch clamp; KCNQ1-CHO cells; AID 624120; 490 compounds, 20% hits; calls only at 10 µM; shares compounds with KCNQ1 inh;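 active = KCNQ1 current drop exceeding 3 SD of negative control wells, seen in both duplicate runs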;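 note: steady state current during a 2 s step from -80 to +40 mV; negative values mean current inhibition and positive values mean potentiation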
KCNQ2 inh – selectivity of KCNQ1 inhibitors: inhibition of rat KCNQ2 channel; shares compounds with KCNQ1 inh; inhibition, % at 10 µM; KCNQ2 cells, FluxOR thallium flux fluorescence; 1,600 compounds, 71% hits;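 active = mean percent inhibition of the KCNQ2 thallium signal more than 5 SD above the buffer-only control wells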;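 note: KCNQ2 expressed in CHO cells; 0% = buffer control wells and 100% = XE-991 inhibitor control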
KCNQ1-KCNE1 inh – KCNQ1 inhibitor that also blocks human KCNQ1/KCNE1 channel | inhibition, % at 10 µM | KCNQ1/KCNE1 cells, FluxOR thallium flux fluorescence | 1,600 compounds, 77% hits | shares compounds with KCNQ1 inh;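 active = mean percent inhibition of duplicate wells above the buffer-only control mean plus 3 SD of those controls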;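 note: 0% = buffer only wells and 100% = XE-991 inhibitor control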
* = called active by the depositor; i = inactive; . = no result given; + = active, no number.

SMILES | KCNQ1 inh | KCNK9 block | Kir21 block | KCNQ1 act | hERG rescue | KCNK3 block | KCNQ1 inh valid | CHO Tl flux | KCNQ1 ephys val | KCNQ2 inh | KCNQ1-KCNE1 inh
COC(=O)c1ccc(NS(=O)(=O)c2ccccc2)o1 | i | i | 0.36 | i | -2 | i | . | . | . | . | .
CCCc1ccc(-c2cc(C(=O)N3CCN(c4ccccn4)CC3)c3ccccc3n2)cc1 | 9* | i | -0.38 | i | -30 | i | 89* | 0.45 | i | 114%* | 104%*
Cc1cc(N2CCN(C)CC2)ccc1NC(=O)c1cccc(S(=O)(=O)N2CCc3ccccc3C2)c1 | 7* | i | -1.1 | i | -8 | i | 0 | 0.55 | . | 66%* | i
O=C(O)C1CCCCN1C(=O)c1ccc(S(=O)(=O)N2CCCC2)cc1 (centres undefined) | . | . | . | . | . | i | . | . | . | . | .
CC1(C)CC(NC(=O)Cc2ccccc2)CC(C)(C)N1 | i | i | 2.5 | i | -2 | i | . | . | . | . | .
FC(F)(F)c1cccc(CNC(=S)Nc2ccccc2)c1 | 8* | i | 0.75 | i | -13 | i | 46* | 0.49 | . | 82%* | i
O=C(NCC1(c2ccccc2)CCCC1)c1cccc(Br)c1 | 6* | i | 0.91 | i | -12 | i | 106* | 0.41 | + | 112%* | 147%*
Oc1ccc(-c2n[nH]c(C(F)(F)F)c2-c2ccccc2)c(O)c1 | 8* | i | -2.5 | i | -20 | i | 156* | 0.37* | . | i | 182%*
COc1ccc(C2c3ccsc3CCN2C(=O)C(C)(C)C)cc1 (centres undefined) | 8* | i | 0.18 | i | -14 | i | 116* | 0.37* | . | 82%* | 152%*
Cc1cc(N/N=C/c2cccc([N+](=O)[O-])c2)nc(-n2nc(C)cc2C)n1 | i | i | -0.15 | i | -4 | i | . | . | . | . | .
CCc1nc2sc3c(c2c(=O)n1CCO)CCC3 | i | i | 0.94 | i | -7 | i | . | . | . | . | .
COC(=O)C(C)Sc1nnc2n(-c3cccc(C)c3)c(=O)c3c4c(sc3n12)CCCC4 (centres undefined) | 6* | i | 0.47 | i | -19 | i | 42* | 0.49 | . | 87%* | 52%*
O=C(O)C(O)C(O)c1nc2ccccc2[nH]1 (centres undefined) | i | i | 0.02 | i | -4 | i | . | . | . | . | .
O=C(Nc1ccccc1)Nc1nc(-c2ccc(F)c(F)c2)cs1 | 6* | i | 2.2 | i | -6 | i | 72* | 0.47 | . | 84%* | 82%*
CCc1c(C#N)c(SCCC(=O)Nc2cccc(OC)c2)nc2c1C(=O)CC(C)(C)C2 | 7* | i | -1 | i | -17 | i | 108* | 0.43 | i | 99%* | 129%*
CCCN1CCC(=O)N(CCSc2ccccc2)CC1 | i | i | 0.81 | i | 2 | i | . | . | . | . | .
CCn1c(C)nc2cc(C(=O)OC(C(F)(F)C(F)F)C(F)(F)C(F)F)ccc21 | 9* | i | 1.1 | i | -22 | i | 131* | 0.4 | i | 89%* | 116%*
O=C(Cn1nc(C(=O)O)c2ccccc2c1=O)Nc1cc(C(F)(F)F)ccc1-n1cncn1 | . | . | . | . | . | i | . | . | . | . | .
COc1cc2c(cc1OC)CN(C(C)C(=O)Nc1ccc(NC(C)=O)cc1)CC2 (centres undefined) | i | i | -0.7 | i | -18 | i | . | . | . | . | .
NC(=O)c1c(NC(=O)CSc2nc3c(c(C(F)(F)F)n2)CCc2ccccc2-3)sc2c1CCCC2 | i | i | 0.16 | i | -12 | i | . | . | . | . | .
